ChEMBL document CHEMBL4689842, “EUbOPEN Chemogenomics Library wave 1” (2021)

Test system: HEK-293T
Experiment: Multiplex assay against HEK293T;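 for Population Tubulin-Different-Phenotype (%): share of the cells with healthy nuclei that show this phenotype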
Format: toxicity, cell-based
Settings: human
Summary of the method: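 Cells were classed with CellPathfinder machine-learning gating, first as Hoechst high-intensity objects or normal cells, then (normal cells) as healthy, pyknosed or fragmented nuclei, and finally (pyknosed cells) as mitotic or apoptotic. Staining of live cells at seeding used Hoechst33342, BioTracker Green Microtubule Cytoskeleton Dye, MitoTracker Red and Annexin V Alexa Fluor 680, with imaging on a CQ1 microscope at 37°C and 5% CO2 after compound addition. Tubulin, mitochondrial-mass and membrane-permeability phenotypes are per cents of healthy-nucleus cells.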

[1] = 12 h, 1 µM, compound concentration 1 uM, replicate 1
[2] = 12 h, 1 µM, compound concentration 1 uM, replicate 2
[3] = 12 h, 10 µM, compound concentration 10 uM, replicate 1
[4] = 12 h, 10 µM, compound concentration 10 uM, replicate 2
[5] = 24 h, 1 µM, compound concentration 1 uM, replicate 1
[6] = 24 h, 1 µM, compound concentration 1 uM, replicate 2
[7] = 24 h, 10 µM, compound concentration 10 uM, replicate 1
[8] = 24 h, 10 µM, compound concentration 10 uM, replicate 2

CNC(=O)c1ccc(Nc2nc(OC3CCCC3)c3c(-c4ccc5nc(C)oc5c4)c[nH]c3n2)c(OC)c1
Population Apoptotic (%) [1]: 36%
Population Fragmented Nuclei (%) [1]: 20%
Population Healthy Nuclei (%) [1]: 22%
Population Hoechst High Intensity Objects (%) [1]: 22%
Population Membrane Permeable-Phenotype (%) [1]: 19%
Population Mitochondria Different-Phenotype (%) [1]: 28%
Population Mitotic Cells (%) [1]: 63%
Population Normal (%) [1]: 77%
Population Pyknosed Nuclei (%) [1]: 57%
Population Tubulin-Different-Phenotype (%) [1]: 76%
Total Cell Count [1]: 469
Population Apoptotic (%) [2]: 37%
Population Fragmented Nuclei (%) [2]: 2%
Population Healthy Nuclei (%) [2]: 77%
Population Hoechst High Intensity Objects (%) [2]: 4%
Population Membrane Permeable-Phenotype (%) [2]: 18%
Population Mitochondria Different-Phenotype (%) [2]: 47%
Population Mitotic Cells (%) [2]: 62%
Population Normal (%) [2]: 95%
Population Pyknosed Nuclei (%) [2]: 19%
Population Tubulin-Different-Phenotype (%) [2]: 94%
Total Cell Count [2]: 712
Population Apoptotic (%) [3]: 26%
Population Fragmented Nuclei (%) [3]: 19%
Population Healthy Nuclei (%) [3]: 50%
Population Hoechst High Intensity Objects (%) [3]: 20%
Population Membrane Permeable-Phenotype (%) [3]: 22%
Population Mitochondria Different-Phenotype (%) [3]: 13%
Population Mitotic Cells (%) [3]: 73%
Population Normal (%) [3]: 79%
Population Pyknosed Nuclei (%) [3]: 30%
Population Tubulin-Different-Phenotype (%) [3]: 58%
Total Cell Count [3]: 532
Population Apoptotic (%) [4]: 14%
Population Fragmented Nuclei (%) [4]: 3%
Population Healthy Nuclei (%) [4]: 91%
Population Hoechst High Intensity Objects (%) [4]: 5%
Population Membrane Permeable-Phenotype (%) [4]: 13%
Population Mitochondria Different-Phenotype (%) [4]: 27%
Population Mitotic Cells (%) [4]: 85%
Population Normal (%) [4]: 94%
Population Pyknosed Nuclei (%) [4]: 4%
Population Tubulin-Different-Phenotype (%) [4]: 83%
Total Cell Count [4]: 1205
Population Apoptotic (%) [5]: 61%
Population Fragmented Nuclei (%) [5]: 28%
Population Healthy Nuclei (%) [5]: 13%
Population Hoechst High Intensity Objects (%) [5]: 25%
Population Membrane Permeable-Phenotype (%) [5]: 10%
Population Mitochondria Different-Phenotype (%) [5]: 54%
Population Mitotic Cells (%) [5]: 38%
Population Normal (%) [5]: 74%
Population Pyknosed Nuclei (%) [5]: 57%
Population Tubulin-Different-Phenotype (%) [5]: 58%
Total Cell Count [5]: 472
Population Apoptotic (%) [6]: 43%
Population Fragmented Nuclei (%) [6]: 3%
Population Healthy Nuclei (%) [6]: 80%
Population Hoechst High Intensity Objects (%) [6]: 9%
Population Membrane Permeable-Phenotype (%) [6]: 5%
Population Mitochondria Different-Phenotype (%) [6]: 66%
Population Mitotic Cells (%) [6]: 56%
Population Normal (%) [6]: 90%
Population Pyknosed Nuclei (%) [6]: 15%
Population Tubulin-Different-Phenotype (%) [6]: 78%
Total Cell Count [6]: 721
Population Apoptotic (%) [7]: 24%
Population Fragmented Nuclei (%) [7]: 20%
Population Healthy Nuclei (%) [7]: 62%
Population Hoechst High Intensity Objects (%) [7]: 15%
Population Membrane Permeable-Phenotype (%) [7]: 23%
Population Mitochondria Different-Phenotype (%) [7]: 15%
Population Mitotic Cells (%) [7]: 75%
Population Normal (%) [7]: 84%
Population Pyknosed Nuclei (%) [7]: 17%
Population Tubulin-Different-Phenotype (%) [7]: 81%
Total Cell Count [7]: 481
Population Apoptotic (%) [8]: 11%
Population Fragmented Nuclei (%) [8]: 10%
Population Healthy Nuclei (%) [8]: 86%
Population Hoechst High Intensity Objects (%) [8]: 5%
Population Membrane Permeable-Phenotype (%) [8]: 17%
Population Mitochondria Different-Phenotype (%) [8]: 11%
Population Mitotic Cells (%) [8]: 88%
Population Normal (%) [8]: 94%
Population Pyknosed Nuclei (%) [8]: 2%
Population Tubulin-Different-Phenotype (%) [8]: 87%
Total Cell Count [8]: 1423

Cc1ccc2nc(NCCN)c3ncc(C)n3c2c1.O=C(O)C(F)(F)F.O=C(O)C(F)(F)F
Population Apoptotic (%) [1]: 29%
Population Fragmented Nuclei (%) [1]: 14%
Population Healthy Nuclei (%) [1]: 67%
Population Hoechst High Intensity Objects (%) [1]: 13%
Population Membrane Permeable-Phenotype (%) [1]: 6%
Population Mitochondria Different-Phenotype (%) [1]: 2%
Population Mitotic Cells (%) [1]: 70%
Population Normal (%) [1]: 86%
Population Pyknosed Nuclei (%) [1]: 18%
Population Tubulin-Different-Phenotype (%) [1]: 3%
Total Cell Count [1]: 581
Population Apoptotic (%) [2]: 14%
Population Fragmented Nuclei (%) [2]: 10%
Population Healthy Nuclei (%) [2]: 85%
Population Hoechst High Intensity Objects (%) [2]: 2%
Population Membrane Permeable-Phenotype (%) [2]: 1%
Population Mitochondria Different-Phenotype (%) [2]: 9%
Population Mitotic Cells (%) [2]: 85%
Population Normal (%) [2]: 97%
Population Pyknosed Nuclei (%) [2]: 3%
Population Tubulin-Different-Phenotype (%) [2]: 5%
Total Cell Count [2]: 1754
Population Apoptotic (%) [3]: 25%
Population Fragmented Nuclei (%) [3]: 13%
Population Healthy Nuclei (%) [3]: 58%
Population Hoechst High Intensity Objects (%) [3]: 14%
Population Membrane Permeable-Phenotype (%) [3]: 5%
Population Mitochondria Different-Phenotype (%) [3]: 14%
Population Mitotic Cells (%) [3]: 75%
Population Normal (%) [3]: 85%
Population Pyknosed Nuclei (%) [3]: 27%
Population Tubulin-Different-Phenotype (%) [3]: 14%
Total Cell Count [3]: 591
Population Apoptotic (%) [4]: 26%
Population Fragmented Nuclei (%) [4]: 5%
Population Healthy Nuclei (%) [4]: 83%
Population Hoechst High Intensity Objects (%) [4]: 5%
Population Membrane Permeable-Phenotype (%) [4]: 1%
Population Mitochondria Different-Phenotype (%) [4]: 27%
Population Mitotic Cells (%) [4]: 73%
Population Normal (%) [4]: 94%
Population Pyknosed Nuclei (%) [4]: 10%
Population Tubulin-Different-Phenotype (%) [4]: 19%
Total Cell Count [4]: 1004
Population Apoptotic (%) [5]: 35%
Population Fragmented Nuclei (%) [5]: 14%
Population Healthy Nuclei (%) [5]: 76%
Population Hoechst High Intensity Objects (%) [5]: 6%
Population Membrane Permeable-Phenotype (%) [5]: 5%
Population Mitochondria Different-Phenotype (%) [5]: 3%
Population Mitotic Cells (%) [5]: 64%
Population Normal (%) [5]: 93%
Population Pyknosed Nuclei (%) [5]: 8%
Population Tubulin-Different-Phenotype (%) [5]: 6%
Total Cell Count [5]: 670
Population Apoptotic (%) [6]: 5%
Population Fragmented Nuclei (%) [6]: 30%
Population Healthy Nuclei (%) [6]: 67%
Population Hoechst High Intensity Objects (%) [6]: 3%
Population Membrane Permeable-Phenotype (%) [6]: 4%
Population Mitochondria Different-Phenotype (%) [6]: 1%
Population Mitotic Cells (%) [6]: 94%
Population Normal (%) [6]: 96%
Population Pyknosed Nuclei (%) [6]: 1%
Total Cell Count [6]: 2957
Population Apoptotic (%) [7]: 38%
Population Fragmented Nuclei (%) [7]: 14%
Population Healthy Nuclei (%) [7]: 60%
Population Hoechst High Intensity Objects (%) [7]: 20%
Population Membrane Permeable-Phenotype (%) [7]: 6%
Population Mitochondria Different-Phenotype (%) [7]: 18%
Population Mitotic Cells (%) [7]: 61%
Population Normal (%) [7]: 79%
Population Pyknosed Nuclei (%) [7]: 25%
Population Tubulin-Different-Phenotype (%) [7]: 12%
Total Cell Count [7]: 482
Population Apoptotic (%) [8]: 44%
Population Fragmented Nuclei (%) [8]: 7%
Population Healthy Nuclei (%) [8]: 85%
Population Hoechst High Intensity Objects (%) [8]: 10%
Population Membrane Permeable-Phenotype (%) [8]: 1%
Population Mitochondria Different-Phenotype (%) [8]: 27%
Population Mitotic Cells (%) [8]: 55%
Population Normal (%) [8]: 89%
Population Pyknosed Nuclei (%) [8]: 6%
Population Tubulin-Different-Phenotype (%) [8]: 19%
Total Cell Count [8]: 858
